Data as given in ChEMBL document CHEMBL5724801, “EUbOPEN Chemogenomics Library - Multiplex” (2024).
“And” between values parts separate entries of the source, which are not always exact repeats. Equal entries are not always repeated.

Test system: U2OS
Test: Multiplex assay against U2OS
Format: toxicity, cell-based
Details: human
Procedure, shortened: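 At seeding, live cells were stained with Hoechst33342, BioTracker Green Microtubule Cytoskeleton Dye, MitoTracker Red and Annexin V Alexa Fluor 680. After compound addition they were imaged on a CQ1 microscope at 37°C and 5% CO2, and CellPathfinder machine-learning gating sorted them into Hoechst high-intensity objects or normal cells, with normal cells further split into healthy, pyknosed or fragmented nuclei and pyknosed cells into mitotic or apoptotic. Tubulin, mitochondrial-mass and membrane-permeability phenotypes are given as per cents of cells with healthy nuclei.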

[1] = 12 h, 1 µM, compound concentration 1 uM
[2] = 12 h, 10 µM, compound concentration 10 uM
[3] = 24 h, 1 µM, compound concentration 1 uM
[4] = 24 h, 10 µM, compound concentration 10 uM
[5] = 48 h, 1 µM, compound concentration 1 uM
[6] = 48 h, 10 µM, compound concentration 10 uM

c1cc(OCCCN2CCCCC2)ccc1CN1CCCCC1 [JNJ-5207852]
Population Apoptotic (%) [1]: 76% and 58%
Population Fragmented Nuclei (%) [1]: 29% and 25%
Population Healthy Nuclei (%) [1]: 65% and 62%
Population Hoechst High Intensity Objects (%) [1]: 2% and 0%
Population Membrane Permeable-Phenotype (%) [1]: 5% and 7%
Population Mitochondria Different-Phenotype (%) [1]: 3%
Population Mitotic Cells (%) [1]: 23% and 41%
Population Normal (%) [1]: 97% and 99%
Population Pyknosed Nuclei (%) [1]: 5% and 11%
Population Tubulin-Different-Phenotype (%) [1]: 3%
Total Cell Count [1]: 253 and 106
Population Apoptotic (%) [2]: 73% and 85%
Population Fragmented Nuclei (%) [2]: 34% and 13%
Population Healthy Nuclei (%) [2]: 57% and 80%
Population Hoechst High Intensity Objects (%) [2]: 2% and 4%
Population Membrane Permeable-Phenotype (%) [2]: 5% and 7%
Population Mitochondria Different-Phenotype (%) [2]: 3% and 9%
Population Mitotic Cells (%) [2]: 26% and 14%
Population Normal (%) [2]: 97% and 95%
Population Pyknosed Nuclei (%) [2]: 8% and 6%
Population Tubulin-Different-Phenotype (%) [2]: 3% and 6%
Total Cell Count [2]: 228 and 120
Population Apoptotic (%) [3]: 84% and 66%
Population Fragmented Nuclei (%) [3]: 25% and 21%
Population Healthy Nuclei (%) [3]: 65% and 68%
Population Hoechst High Intensity Objects (%) [3]: 1% and 0%
Population Membrane Permeable-Phenotype (%) [3]: 3% and 4%
Population Mitochondria Different-Phenotype (%) [3]: 2%
Population Mitotic Cells (%) [3]: 16% and 33%
Population Normal (%) [3]: 98% and 100%
Population Pyknosed Nuclei (%) [3]: 8% and 10%
Population Tubulin-Different-Phenotype (%) [3]: 2% and 4%
Total Cell Count [3]: 287 and 119
Population Apoptotic (%) [4]: 82% and 84%
Population Fragmented Nuclei (%) [4]: 28% and 10%
Population Healthy Nuclei (%) [4]: 62% and 80%
Population Hoechst High Intensity Objects (%) [4]: 1%
Population Membrane Permeable-Phenotype (%) [4]: 4% and 8%
Population Mitochondria Different-Phenotype (%) [4]: 3% and 5%
Population Mitotic Cells (%) [4]: 17% and 15%
Population Normal (%) [4]: 98%
Population Pyknosed Nuclei (%) [4]: 8%
Population Tubulin-Different-Phenotype (%) [4]: 3% and 8%
Total Cell Count [4]: 271 and 157
Population Apoptotic (%) [5]: 82% and 76%
Population Fragmented Nuclei (%) [5]: 21% and 19%
Population Healthy Nuclei (%) [5]: 69% and 71%
Population Hoechst High Intensity Objects (%) [5]: 2% and 3%
Population Membrane Permeable-Phenotype (%) [5]: 4% and 9%
Population Mitochondria Different-Phenotype (%) [5]: 2% and 4%
Population Mitotic Cells (%) [5]: 17% and 23%
Population Normal (%) [5]: 97% and 96%
Population Pyknosed Nuclei (%) [5]: 8%
Population Tubulin-Different-Phenotype (%) [5]: 4% and 3%
Total Cell Count [5]: 400 and 152
Population Apoptotic (%) [6]: 86% and 93%
Population Fragmented Nuclei (%) [6]: 22% and 14%
Population Healthy Nuclei (%) [6]: 70% and 78%
Population Hoechst High Intensity Objects (%) [6]: 2% and 1%
Population Membrane Permeable-Phenotype (%) [6]: 7% and 6%
Population Mitochondria Different-Phenotype (%) [6]: 3% and 2%
Population Mitotic Cells (%) [6]: 13% and 6%
Population Normal (%) [6]: 97% and 98%
Population Pyknosed Nuclei (%) [6]: 6%
Population Tubulin-Different-Phenotype (%) [6]: 5% and 4%
Total Cell Count [6]: 345 and 245

C=CC(=O)Nc1cc(Nc2nccc(-n3cc(CN(C)C)c(-c4ccccc4)n3)n2)c(OC)cc1N1CCOCC1 [LAZERTINIB]
Population Apoptotic (%) [1]: 37.5% and 46.67%
Population Fragmented Nuclei (%) [1]: 2.41% and 2.92%
Population Healthy Nuclei (%) [1]: 85.54% and 75.18%
Population Hoechst High Intensity Objects (%) [1]: 0%
Population Membrane Permeable-Phenotype (%) [1]: 40.14% and 54.37%
Population Mitotic Cells (%) [1]: 62.5% and 53.33%
Population Normal (%) [1]: 100%
Population Pyknosed Nuclei (%) [1]: 12.05% and 21.9%
Population Tubulin-Different-Phenotype (%) [1]: 55.63% and 64.08%
Total Cell Count [1]: 332 and 137
Population Apoptotic (%) [2]: 49.07% and 38.89%
Population Fragmented Nuclei (%) [2]: 3.84% and 4.81%
Population Healthy Nuclei (%) [2]: 68.54% and 60.58%
Population Hoechst High Intensity Objects (%) [2]: 0%
Population Membrane Permeable-Phenotype (%) [2]: 48.88% and 50.79%
Population Mitotic Cells (%) [2]: 50.93% and 61.11%
Population Normal (%) [2]: 100%
Population Pyknosed Nuclei (%) [2]: 27.62% and 34.62%
Population Tubulin-Different-Phenotype (%) [2]: 97.39% and 85.71%
Population Apoptotic (%) [3]: 29.69% and 52.94%
Population Fragmented Nuclei (%) [3]: 2.35% and 3.45%
Population Healthy Nuclei (%) [3]: 80.94% and 73.1%
Population Hoechst High Intensity Objects (%) [3]: 0%
Population Membrane Permeable-Phenotype (%) [3]: 20% and 30.19%
Population Mitotic Cells (%) [3]: 70.31% and 47.06%
Population Normal (%) [3]: 100%
Population Pyknosed Nuclei (%) [3]: 16.71% and 23.45%
Population Tubulin-Different-Phenotype (%) [3]: 32.58% and 42.45%
Total Cell Count [3]: 383 and 145
Population Apoptotic (%) [4]: 55.04% and 53.66%
Population Fragmented Nuclei (%) [4]: 3.46% and 5.83%
Population Healthy Nuclei (%) [4]: 64.69% and 54.37%
Population Hoechst High Intensity Objects (%) [4]: 0.25% and 0%
Population Membrane Permeable-Phenotype (%) [4]: 39.69% and 35.71%
Population Mitotic Cells (%) [4]: 44.96% and 46.34%
Population Normal (%) [4]: 99.75% and 100%
Population Pyknosed Nuclei (%) [4]: 31.85% and 39.81%
Population Tubulin-Different-Phenotype (%) [4]: 93.51% and 87.5%
Population Apoptotic (%) [5]: 61.96% and 68.33%
Population Fragmented Nuclei (%) [5]: 3% and 6.88%
Population Healthy Nuclei (%) [5]: 79.78% and 55.62%
Population Hoechst High Intensity Objects (%) [5]: 0%
Population Mitotic Cells (%) [5]: 38.04% and 31.67%
Population Normal (%) [5]: 100%
Population Pyknosed Nuclei (%) [5]: 17.23% and 37.5%
Population Tubulin-Different-Phenotype (%) [5]: 15.02% and 28.09%
Population Apoptotic (%) [6]: 64.5% and 69.23%
Population Fragmented Nuclei (%) [6]: 5.97% and 5.31%
Population Healthy Nuclei (%) [6]: 59.26% and 60.18%
Population Hoechst High Intensity Objects (%) [6]: 0%
Population Membrane Permeable-Phenotype (%) [6]: 31.6% and 30.88%
Population Mitotic Cells (%) [6]: 35.5% and 30.77%
Population Normal (%) [6]: 100%
Population Pyknosed Nuclei (%) [6]: 34.77% and 34.51%
Population Tubulin-Different-Phenotype (%) [6]: 77.43% and 79.41%

COC(=O)c1ccc2c(c1)NC(=O)/C2=C(\Nc1ccc(N(C)C(=O)CN2CCN(C)CC2)cc1)c1ccccc1 [NINTEDANIB]
Population Apoptotic (%) [1]: 50% and 43.75%
Population Fragmented Nuclei (%) [1]: 2.42% and 2.88%
Population Healthy Nuclei (%) [1]: 89.37% and 85.61%
Population Hoechst High Intensity Objects (%) [1]: 0%
Population Membrane Permeable-Phenotype (%) [1]: 1.62% and 4.2%
Population Mitochondria Different-Phenotype (%) [1]: 0% and 14.29%
Population Mitotic Cells (%) [1]: 50% and 56.25%
Population Normal (%) [1]: 100%
Population Pyknosed Nuclei (%) [1]: 8.21% and 11.51%
Population Tubulin-Different-Phenotype (%) [1]: 1.89% and 2.52%
Total Cell Count [1]: 414 and 139
Population Apoptotic (%) [2]: 48.33% and 44.44%
Population Fragmented Nuclei (%) [2]: 3.26% and 6.04%
Population Healthy Nuclei (%) [2]: 72.3% and 74.18%
Population Hoechst High Intensity Objects (%) [2]: 0%
Population Membrane Permeable-Phenotype (%) [2]: 21.97% and 30.37%
Population Mitotic Cells (%) [2]: 51.67% and 55.56%
Population Normal (%) [2]: 100%
Population Pyknosed Nuclei (%) [2]: 24.44% and 19.78%
Population Tubulin-Different-Phenotype (%) [2]: 64.79% and 29.63%
Total Cell Count [2]: 491 and 182
Population Apoptotic (%) [3]: 35.56% and 50%
Population Fragmented Nuclei (%) [3]: 1.16% and 2.33%
Population Healthy Nuclei (%) [3]: 90.15% and 79.07%
Population Hoechst High Intensity Objects (%) [3]: 0%
Population Membrane Permeable-Phenotype (%) [3]: 1.07% and 1.47%
Population Mitotic Cells (%) [3]: 64.44% and 50%
Population Normal (%) [3]: 100%
Population Pyknosed Nuclei (%) [3]: 8.69% and 18.6%
Population Tubulin-Different-Phenotype (%) [3]: 1.28% and 1.47%
Population Apoptotic (%) [4]: 62.5% and 65.62%
Population Fragmented Nuclei (%) [4]: 5.58% and 6.29%
Population Healthy Nuclei (%) [4]: 63.02% and 57.14%
Population Hoechst High Intensity Objects (%) [4]: 0%
Population Membrane Permeable-Phenotype (%) [4]: 6.23% and 9%
Population Mitotic Cells (%) [4]: 37.5% and 34.38%
Population Normal (%) [4]: 100%
Population Pyknosed Nuclei (%) [4]: 31.4% and 36.57%
Population Tubulin-Different-Phenotype (%) [4]: 63.93% and 46%
Total Cell Count [4]: 484 and 175
Population Apoptotic (%) [5]: 57.5% and 53.12%
Population Fragmented Nuclei (%) [5]: 1.52% and 3.23%
Population Healthy Nuclei (%) [5]: 89.14% and 83.87%
Population Hoechst High Intensity Objects (%) [5]: 0%
Population Membrane Permeable-Phenotype (%) [5]: 2.1% and 4.33%
Population Mitochondria Different-Phenotype (%) [5]: 0.26% and 9.62%
Population Mitotic Cells (%) [5]: 42.5% and 46.88%
Population Normal (%) [5]: 100%
Population Pyknosed Nuclei (%) [5]: 9.35% and 12.9%
Population Tubulin-Different-Phenotype (%) [5]: 1.57% and 3.37%
Population Apoptotic (%) [6]: 78.69% and 91.94%
Population Fragmented Nuclei (%) [6]: 1.9% and 1.52%
Population Healthy Nuclei (%) [6]: 54.63% and 51.52%
Population Hoechst High Intensity Objects (%) [6]: 0.24% and 0%
Population Membrane Permeable-Phenotype (%) [6]: 1.74% and 8.82%
Population Mitochondria Different-Phenotype (%) [6]: 29.13% and 51.47%
Population Mitotic Cells (%) [6]: 21.31% and 8.06%
Population Normal (%) [6]: 99.76% and 100%
Population Pyknosed Nuclei (%) [6]: 43.47% and 46.97%
Population Tubulin-Different-Phenotype (%) [6]: 69.57% and 76.47%
